Data on 22 molecules can be found in ChEMBL document CHEMBL2046347, “Structure-activity relationships in human Toll-like receptor 2-specific monoacyl lipopeptides” (J Med Chem, 2012).

Calls of active or inactive are those of the source. The rule behind the calls is not given here.

Type in all cases: functional, cell-based
The target of experiment [1] is Toll-like receptor 2 (Homo sapiens) (UniProt O60603). Nature of the experiment: Agonist activity at human TLR2 expressed in HEK293 cells assessed as NFkappaB translocation at 10 uM after 12 hrs by secretory alkaline phosphatase reporter gene assay. For orientation: In a reporter assay the amount or activity of a reporter protein is the signal.
Toll-like receptor 2 (Homo sapiens), sequence (O60603 whole entry): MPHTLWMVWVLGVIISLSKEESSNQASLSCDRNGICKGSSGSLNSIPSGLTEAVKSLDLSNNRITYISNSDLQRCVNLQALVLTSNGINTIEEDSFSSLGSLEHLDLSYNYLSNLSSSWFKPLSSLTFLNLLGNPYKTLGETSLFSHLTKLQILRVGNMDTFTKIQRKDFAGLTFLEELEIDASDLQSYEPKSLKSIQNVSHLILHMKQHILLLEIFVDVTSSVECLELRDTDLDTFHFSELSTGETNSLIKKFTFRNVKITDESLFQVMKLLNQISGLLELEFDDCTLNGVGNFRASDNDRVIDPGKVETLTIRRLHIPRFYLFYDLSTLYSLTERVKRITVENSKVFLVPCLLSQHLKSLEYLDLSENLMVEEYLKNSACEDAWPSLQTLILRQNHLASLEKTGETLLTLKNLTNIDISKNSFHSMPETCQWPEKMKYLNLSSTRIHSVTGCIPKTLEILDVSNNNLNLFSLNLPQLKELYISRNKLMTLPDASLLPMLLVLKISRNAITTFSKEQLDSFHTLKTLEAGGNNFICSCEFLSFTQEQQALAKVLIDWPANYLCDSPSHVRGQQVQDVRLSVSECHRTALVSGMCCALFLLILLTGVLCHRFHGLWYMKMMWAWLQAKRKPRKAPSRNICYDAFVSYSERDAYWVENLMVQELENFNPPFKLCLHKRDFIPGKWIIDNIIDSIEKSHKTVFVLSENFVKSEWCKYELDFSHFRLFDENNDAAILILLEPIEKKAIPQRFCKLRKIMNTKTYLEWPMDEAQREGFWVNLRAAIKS
For experiment [2] the target is unchanged. Nature of the experiment: Agonist activity at human TLR2 expressed in HEK293 cells assessed as NFkappaB translocation after 12 hrs by secretory alkaline phosphatase reporter gene assay. A digest of the protocol:
(§1)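 HEK293 cells stably carrying human or murine TLR2 plus an NF-κB-driven secreted alkaline phosphatase reporter, kept in selection medium with zeocin and normocin. Seeded at ~10⁵ cells/mL and grown to confluency, then exposed to serially diluted compounds for 12 h. Secreted phosphatase in supernatant read colorimetrically at 620 nm with an alkaline phosphatase-specific chromogen in detection medium.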

The target is the same in experiment [3]. Nature of the experiment: Antagonistic activity at human TLR2 expressed in HEK293 cells assessed as inhibition of PAM2CS-induced NFkappaB translocation by secretory alkaline phosphatase reporter gene assay. The method, boiled down: (§2)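 Reporter HEK293 lines (human or murine TLR2, NF-κB-inducible secreted alkaline phosphatase) plated at ~10⁵ cells/mL. Stimulated with PAM2CS (1 μg/mL) or lipoteichoic acid (1 μg/mL) in the presence of graded test-compound concentrations. Phosphatase activity in supernatant measured spectrophotometrically at 620 nm using a phosphatase-specific chromogen.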

Experiment [4] concerns the target Toll-like receptor 2 (Mus musculus) (UniProt Q9QUN7). In words: Antagonistic activity at mouse TLR2 expressed in HEK293 cells assessed as inhibition of PAM2CS-induced NFkappaB translocation by secretory alkaline phosphatase reporter gene assay. The method, boiled down:
as §2

Experiment [5] concerns the target Toll-like receptor 2 (Homo sapiens) (UniProt O60603). In words: Antagonistic activity at human TLR2 expressed in HEK293 cells assessed as inhibition of lipoteichoic acid-induced NFkappaB translocation by secretory alkaline phosphatase reporter gene assay. A digest of the protocol:
as §2

Experiment [6] concerns the target Toll-like receptor 2 (Mus musculus) (UniProt Q9QUN7). In words: Antagonistic activity at mouse TLR2 expressed in HEK293 cells assessed as inhibition of lipoteichoic acid-induced NFkappaB translocation by secretory alkaline phosphatase reporter gene assay. A digest of the protocol: as §2
Experiment [7] has the same target. Nature of the experiment: Agonist activity at mouse TLR2 expressed in HEK293 cells assessed as NFkappaB translocation after 12 hrs by secretory alkaline phosphatase reporter gene assay. The method, boiled down: as §1

Toll-like receptor 2 (Mus musculus), sequence (Q9QUN7 whole entry): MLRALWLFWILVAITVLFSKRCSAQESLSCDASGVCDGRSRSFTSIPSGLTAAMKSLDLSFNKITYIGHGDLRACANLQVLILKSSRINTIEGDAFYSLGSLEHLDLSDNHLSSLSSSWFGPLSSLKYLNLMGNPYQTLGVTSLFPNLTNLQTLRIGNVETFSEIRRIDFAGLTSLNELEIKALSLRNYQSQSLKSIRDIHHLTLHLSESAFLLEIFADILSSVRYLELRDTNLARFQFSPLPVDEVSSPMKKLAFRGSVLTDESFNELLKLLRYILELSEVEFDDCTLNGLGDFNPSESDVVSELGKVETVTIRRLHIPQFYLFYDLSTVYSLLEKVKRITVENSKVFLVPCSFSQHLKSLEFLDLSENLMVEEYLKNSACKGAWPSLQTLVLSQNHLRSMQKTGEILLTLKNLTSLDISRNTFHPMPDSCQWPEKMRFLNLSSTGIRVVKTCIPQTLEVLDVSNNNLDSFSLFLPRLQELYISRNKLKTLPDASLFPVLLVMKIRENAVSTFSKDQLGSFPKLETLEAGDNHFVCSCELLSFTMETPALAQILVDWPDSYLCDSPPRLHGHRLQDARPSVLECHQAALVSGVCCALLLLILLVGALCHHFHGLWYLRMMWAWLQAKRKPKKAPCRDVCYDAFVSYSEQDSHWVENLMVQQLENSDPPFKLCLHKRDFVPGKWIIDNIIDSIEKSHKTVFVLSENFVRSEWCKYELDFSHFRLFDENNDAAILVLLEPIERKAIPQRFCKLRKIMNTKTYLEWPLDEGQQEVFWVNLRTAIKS

For the molecule `CCCCCCCCCCCCCCCCN[C@@H](CSCCOC(=O)CCCCCCCCCCCCCCC)C(=O)N[C@@H](CO)C(=O)OC`, the outcome in experiment [1] was inactive.

For the molecule `CCCCCCCCCCCCCCCC(=O)OCCSC[C@H](NS(=O)(=O)c1ccc(C)cc1)C(=O)N[C@@H](CO)C(=O)OC`, the outcome in experiment [2] was inactive.

As for `COC(=O)[C@H](CO)NC(=O)[C@@H](N)CSCCOC(=O)c1ccc(-c2ccccc2)cc1`, the result in experiment [1] was inactive. Besides, the inhibition entry in experiment [3], in experiment [4], in experiment [5] and in experiment [6] was “inactive” each time.

Consider `CCCCCCCCCCCCCCCC(=O)OCCSC[C@H](NCC)C(=O)N[C@@H](CO)C(=O)OC`, for which, in experiment [1], the outcome was inactive.

For the molecule `CCCCCCCCCCCCCCCC(=O)OCCSC[C@H](NC(=O)CCCCCCC)C(=O)N[C@@H](CO)C(=O)OC`, the outcome in experiment [7] was inactive.

As for `CCCCCCCCCCCCCCN(CCCCCCCCCCCCCC)CC(=O)OCCSC[C@H](N)C(=O)N[C@@H](CO)C(=O)OC`, the outcome in experiment [1] was inactive.

As for `CCCCCCCCCCCCCCCC(=O)OCCSC[C@H](NS(C)(=O)=O)C(=O)N[C@@H](CO)C(=O)OC`, the outcome in experiment [2] was inactive.

Consider `COC(=O)[C@H](CO)NC(=O)[C@@H](N)CSCCOC(=O)c1cccc(-c2ccccc2)c1`, for which the outcome in experiment [1] was inactive. Also, the inhibition entry in experiment [3], in experiment [4], in experiment [5] and in experiment [6] was “inactive” in each case.

Take `CCCCCCCCCCCCCCNCC(=O)OCCSC[C@H](N)C(=O)N[C@@H](CO)C(=O)OC`: in experiment [1], the outcome was inactive.

In the case of `CCCCCCCCCCCCCCCCCC(=O)OCCSC[C@H](N)C(=O)N[C@@H](CO)C(=O)OC`, the outcome in experiment [7] was inactive.

As for `CCCCCCCCCCCCCCCC(=O)OCCSC[C@H](NC(C)=O)C(=O)N[C@@H](CO)C(=O)OC`, in experiment [7], the result was inactive.

Turning to `CCCCCCCCCCCCCCCC(=O)N[C@@H](CSCCOC(=O)CCCCCCCCCCCCCCC)C(=O)N[C@@H](CO)C(=O)OC`, the result in experiment [1] was inactive.

For the molecule `CCCCCCCCCCCCCCCC(=O)OCCSC[C@H](NS(=O)(=O)C(F)(F)F)C(=O)N[C@@H](CO)C(=O)OC`, in experiment [2], the result was inactive.

Consider `CCCCCCCCCCCCCCCC(=O)OCCSC[C@H](NC(=O)C(Cl)(Cl)Cl)C(=O)N[C@@H](CO)C(=O)OC`, for which the result in experiment [2] was inactive.

In the case of `CCCCCCCCCCCCCCCC(=O)OCCSC[C@H](N)C(=O)N[C@@H](COC(C)=O)C(=O)OC`, the outcome in experiment [2] was Active.

Consider `CCCCCCCC(=O)OCCSC[C@H](N)C(=O)N[C@@H](CO)C(=O)OC`, for which the outcome in experiment [1] was inactive. Moreover, the inhibition result in experiment [3], in experiment [4], in experiment [5] and in experiment [6] was “inactive” throughout.

For `CCCC(=O)OCCSC[C@H](N)C(=O)N[C@@H](CO)C(=O)OC`, the result in experiment [1] was inactive. Further, the inhibition entry in experiment [3], in experiment [4], in experiment [5] and in experiment [6] was “inactive” throughout.

Regarding `COC(=O)[C@H](CO)NC(=O)[C@@H](N)CSCCOC(=O)c1ccc(-c2ccc(-c3ccccc3)cc2)cc1`, in experiment [1], the outcome was inactive. The inhibition entry in experiment [3], in experiment [4], in experiment [5] and in experiment [6] was “inactive” each time.

Take `CCCCCCCCCCCCCCCC(=O)OCCSC[C@H](NC(=O)CCC)C(=O)N[C@@H](CO)C(=O)OC`: in experiment [7], the result was inactive.

For `CCCCCCCCCCCCCCCC(=O)OCCSC[C@H](NCCCCCCCC)C(=O)N[C@@H](CO)C(=O)OC`, the outcome in experiment [1] was inactive.

Turning to `CCCCCCCCCCCCCCCC(=O)OCCSC[C@H](N)C(=O)N[C@@H](CO)C(=O)OC`, in experiment [7], the result was inactive.

Regarding `CCCCCCCCCCCC(=O)OCCSC[C@H](N)C(=O)N[C@@H](CO)C(=O)OC`, the outcome in experiment [1] was inactive. Further, the inhibition result in experiment [3], in experiment [4], in experiment [5] and in experiment [6] was “inactive” each time.
